High-throughput results from PubChem BioAssay.
E-sel inducer – induces E-selectin expression in human endothelial cells; P16581; activation, % at 7.58 µM; HUVEC E-selectin immunofluorescence imaging; normalized: neutral wells 0, TNF-alpha wells 100; 260,000 tested, 0.37% active; AID 686992;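 active = mean E-selectin-positive cell signal at least 10% of the positive control, reached in at least 60% of replicates, without over 20% cell loss; inconclusive = no rule given, readout overlaps actives, possibly toxicity-flagged; inactive = the rest, including those meeting only one limit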
Target sequence (P16581 whole entry, looked up): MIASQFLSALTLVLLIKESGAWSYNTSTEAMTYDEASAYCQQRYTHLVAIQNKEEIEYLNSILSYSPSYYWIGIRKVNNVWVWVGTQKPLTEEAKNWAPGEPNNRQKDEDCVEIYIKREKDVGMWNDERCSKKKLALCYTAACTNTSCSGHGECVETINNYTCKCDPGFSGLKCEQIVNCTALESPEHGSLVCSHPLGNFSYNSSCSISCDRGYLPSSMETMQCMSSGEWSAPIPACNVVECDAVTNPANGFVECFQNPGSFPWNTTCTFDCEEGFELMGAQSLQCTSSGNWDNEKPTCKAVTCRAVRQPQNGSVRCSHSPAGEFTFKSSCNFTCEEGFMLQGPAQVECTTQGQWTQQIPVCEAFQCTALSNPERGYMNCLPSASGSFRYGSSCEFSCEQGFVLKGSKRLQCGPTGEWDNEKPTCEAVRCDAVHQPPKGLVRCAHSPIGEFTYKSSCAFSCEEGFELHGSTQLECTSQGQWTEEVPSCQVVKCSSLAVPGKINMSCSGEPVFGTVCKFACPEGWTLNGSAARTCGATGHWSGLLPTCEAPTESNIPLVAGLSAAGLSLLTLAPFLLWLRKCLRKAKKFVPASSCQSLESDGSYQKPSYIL
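Assay system: HUVEC primary endothelial cells. Input: 3,000 HUVEC seeded per well. Doses: one compound dose added by pin transfer. Read-out basis: % PE-positive cells. Benchmarks: TNF-alpha high, DMSO low. Detection: immunofluorescence imaging. Buffer or medium: EGM-2, gelatin.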
DENV2 CPE rescue – DENV2-induced cell death inhibition; CPE inhibition, % at 9.99 µM; AID 651640; DENV2-infected cells, cytopathic effect rescue, plate reader; 350,000 tested, 1.7% active; in the data active = CPE inhibition above about 20%, passing the limit was not always enough; inconclusive = no clear call, values can overlap the other calls; tested in BHK-21 cells;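 note: 0% = median of neutral control wells and 100% = median of positive control wells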
SIRT5 inh – inhibitors of human sirtuin-5 desuccinylase; Q9NXA8; Purified SirT5, succinyl-peptide AMC, trypsin-coupled fluorescence; inhibition, % at 15 µM; 330,000 tested, 1.1% active; in the data active = inhibition above about 15%; inconclusive = no clear call, values can overlap the other calls
* = called active by the depositor. The list is not random: actives were taken first. Their share in the collection is about 2.8%.

For Cc1ccc2c(c1N)C(=O)c1ccccc1C2=O the results were DENV2 CPE rescue 30.5*.
For COc1ccc(SCC2CN(C)CCC2c2ccc(F)cc2)cc1 (centres undefined) the results were E-sel inducer -0.2, DENV2 CPE rescue 25.0* and SIRT5 inh -1.6.
COc1ccccc1C=C1C(=O)NC(=S)NC1=O was read as E-sel inducer -1.3 and DENV2 CPE rescue -1.2.
COC(=O)C[C@H]1CC[C@H]2NC[C@H](O)COC[C@@H]2O1 was read as E-sel inducer 0.0, DENV2 CPE rescue -2.7 and SIRT5 inh 3.4.
Screening COC(=O)[C@@H]1[C@@H](CO)[C@@H]2Cn3c(ccc(C4=CCCCC4)c3=O)[C@H]1N2CCc1ccccc1 returned E-sel inducer -0.2, DENV2 CPE rescue -1.0 and SIRT5 inh -17.6.
C=Cc1ccc(Cn2c(C(=O)O)c(C=O)c3ccccc32)cc1 was read as E-sel inducer 6.8, DENV2 CPE rescue 1.8 and SIRT5 inh 17.4*.
COC(=O)[C@@H]1[C@@H](CO)[C@@H]2Cn3c(ccc(C4=CCCCC4)c3=O)[C@H]1N2C(=O)CC1CC1 was read as E-sel inducer 0.1, DENV2 CPE rescue inconclusive and SIRT5 inh -14.7.
O=C1NC(=O)N(Cc2ccco2)C(=O)/C1=C\c1cccn1CCOc1ccc(Cl)cc1 was read as DENV2 CPE rescue -6.3 and SIRT5 inh 1.5.
CC[n+]1c(/C=C/C=C/c2ccc(N(C)C)cc2)sc2ccccc21 was read as DENV2 CPE rescue -11.0 and SIRT5 inh 1.4.
Screening CC=Cc1ccc2n(c1=O)C[C@H]1[C@H](CO)[C@@H](C(=O)OC)[C@@H]2N1CC1CC1 (mixture of isomers) returned E-sel inducer -0.2, DENV2 CPE rescue -4.3 and SIRT5 inh -6.3.
Screening NS(=O)(=O)c1nc[nH]c1[N+](=O)[O-] returned DENV2 CPE rescue 29.4* and SIRT5 inh 2.1.
Cc1ccc(-n2c(/C=C/c3ccc4c(c3)OCO4)nc3ccccc3c2=O)cc1 was read as E-sel inducer -2.6.
Screening N#CC(C#N)=NNc1ccc(-n2ccc(C(F)(F)F)n2)cc1 returned DENV2 CPE rescue -9.7.
For COC(=O)C1=C(c2c(C)noc2C)C[C@@H]2CC[C@H]1N2C(=O)N1CCC(C)CC1 the results were E-sel inducer 1.1 and DENV2 CPE rescue 51.2*.
COC(=O)C1=C(c2c(C)noc2C)C[C@@H]2CC[C@H]1N2C(=O)N1CCC(O)CC1 was read as E-sel inducer 0.9 and DENV2 CPE rescue 1.9.
For CC=Cc1ccc2n(c1=O)C[C@@H]1[C@@H](CO)[C@H](C(=O)OC)[C@H]2N1S(=O)(=O)c1ccccc1C (mixture of isomers) the results were E-sel inducer 0.1, DENV2 CPE rescue -11.9 and SIRT5 inh -4.3.
Screening C=C(Cl)CSC(=S)N(CC)CC returned DENV2 CPE rescue 32.3*.
For COC(=O)[C@@H]1[C@@H](CO)[C@@H]2Cn3c(ccc(C4=CCCCC4)c3=O)[C@H]1N2C(=O)Cc1ccccn1 the results were E-sel inducer -0.1, DENV2 CPE rescue 4.2 and SIRT5 inh -18.6.
Screening C[C@]12C[C@H](O)[C@@H](O)C[C@@H]1CC[C@@H]1[C@@H]2CC[C@]2(C)C(=O)CC[C@@H]12 returned DENV2 CPE rescue 33.4* and SIRT5 inh -1.2.
For Cc1cccc(S(=O)(=O)N2[C@@H]3Cn4c(ccc(-c5cccc(F)c5)c4=O)[C@H]2[C@@H](C(=O)O)[C@@H]3CO)c1 the results were E-sel inducer 0.3.
`COc1ccc(/C=C2/C(=O)N(Cc3ccco3)C(=O)N(C(C)C)C2=O)cc1` gave DENV2 CPE rescue 4.1 and SIRT5 inh 24.8*.
COc1ccc(N2C(=O)/C(=C/c3cccs3)C(=O)NC2=S)cc1 was read as E-sel inducer 0.2, DENV2 CPE rescue -1.3 and SIRT5 inh 1.4.
For COC(=O)[C@@H]1[C@@H](CO)[C@@H]2Cn3c(ccc(C4=CCCC4)c3=O)[C@H]1N2Cc1ccccn1 the results were E-sel inducer -0.1, DENV2 CPE rescue 118.1* and SIRT5 inh -3.6.
Screening COc1cccc(C2CCN(C)C2)c1 (centres undefined) returned E-sel inducer -0.1, DENV2 CPE rescue -2.2 and SIRT5 inh -1.6.
`O=C(O)[C@@H]1[C@@H](CO)[C@@H]2Cn3c(ccc(-c4cccnc4)c3=O)[C@H]1N2S(=O)(=O)c1ccccc1F` gave E-sel inducer -1.4, DENV2 CPE rescue -0.7 and SIRT5 inh -9.5.
